From ChEMBL document CHEMBL1166017, “Alpneumines A-H, new anti-melanogenic indole alkaloids from Alstonia pneumatophora” (Bioorg Med Chem, 2010) come the findings set out here.

As usually defined, the IC50 is the point on the concentration scale where inhibition reaches its midpoint.

The structures appear in SMILES notation. The source made the active and inactive calls. The rule behind the calls is not given here.

One series has as its target T1, Tyrosinase (Agaricus bisporus, UniProt O42713).
T1 sequence (O42713 whole entry): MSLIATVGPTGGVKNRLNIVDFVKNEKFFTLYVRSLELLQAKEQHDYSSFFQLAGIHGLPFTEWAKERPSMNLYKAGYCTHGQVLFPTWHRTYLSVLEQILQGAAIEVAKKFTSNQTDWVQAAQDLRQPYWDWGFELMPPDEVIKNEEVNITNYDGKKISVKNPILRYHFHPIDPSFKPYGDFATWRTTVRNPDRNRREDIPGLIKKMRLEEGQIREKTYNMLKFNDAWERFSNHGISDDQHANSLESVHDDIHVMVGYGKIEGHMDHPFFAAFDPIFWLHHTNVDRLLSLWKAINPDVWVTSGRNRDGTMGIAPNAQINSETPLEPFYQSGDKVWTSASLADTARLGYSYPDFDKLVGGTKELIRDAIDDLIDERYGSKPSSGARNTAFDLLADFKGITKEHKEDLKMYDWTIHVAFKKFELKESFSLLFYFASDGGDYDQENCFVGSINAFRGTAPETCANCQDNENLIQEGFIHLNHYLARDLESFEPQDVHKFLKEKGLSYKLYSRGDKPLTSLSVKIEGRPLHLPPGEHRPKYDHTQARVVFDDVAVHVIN
Briefly: Inhibition of mushroom tyrosinase.

Series [1] deals with B16. Kind of series: Antimelanogenic activity in mouse B16 cells assessed as decrease in intracellular melanin level after 4 days. It counts as functional, cell-based. To be noted: B16, 96 h. The essentials:
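B16 cells in DMEM with 10% FBS and penicillin/streptomycin, seeded at 5000 cells/well and preincubated 24 h at 37 °C in 5% CO2. Cultured with IBMX (100 µM) with or without sample at 6.3–100 µM for 48 h, then in fresh medium under the same conditions for a further 48 h. Cells dissolved in 1 N NaOH at 90 °C for 1 h. Relative melanin read at 400 nm. Arbutin was the positive control.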

Series [2] deals with B16. Kind of series: Inhibition of tyrosinase expression in mouse B16 cells after 1 hr by Western blotting. It counts as functional, cell-based. The essentials: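 B16 cells were treated with sample at 50 and 75 µM plus 0.1 mM IBMX, then lysed. Lysates were run on 7.5% SDS–PAGE and transferred to PVDF, which was blocked 1 h in 5% skim milk. Anti-tyrosinase (1:2000) was applied overnight and anti-β-actin (1:2000) for 1 h, followed by HRP-conjugated secondary IgG.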
(In general: A western blot detects proteins with antibodies after separation by electrophoresis.)

The test system of series [3] is B16. Briefly: Antimelanogenic activity in mouse B16 cells assessed as decrease in intracellular melanin level at IC50 after 4 days. It counts as functional. Also on record: scale not given: the % may be the effect or the level left.
The test system of series [4] is B16. Kind of series: Cytotoxicity against mouse B16 cells assessed as cell viability after 4 days by MTT assay. The class given is cell-based. To be noted: b16, 96 h. The essentials:
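B16 cells were cultured as for the melanin assay: IBMX 100 µM and sample at 6.3–100 µM for 4 days. MTT (5 mg/mL solution) was added for 2 h, and the formazan was dissolved in DMSO. Absorbance was read at 550 and 700 nm. Viability was taken from the absorbance difference between samples and controls, in triplicate.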

For the molecule `COC(=O)C1=C2Nc3c(O)cccc3[C@]23CC[N+]2([O-])C[C@H](C(C)=O)[C@H]1C[C@H]32` (some centres not stated) [ALPNEUMINE A], at Tyrosinase, the IC50 is above 100 µM.
The same measure, in the same setting: for `COC(=O)C1=C2Nc3c(O)cccc3[C@]23CCN2C[C@H](C(C)=O)[C@H]1C[C@@H]23` [ALPNEUMINE B] the value was above 100 µM.
Still for that read-out and setting: with `COC(=O)C1=C2Nc3ccccc3[C@]23CC[N+]2([O-])C[C@H](C(C)=O)[C@H]1C[C@H]32` (some centres not stated) [ALPNEUMINE C] the figure was above 100 µM.
As for `COC(=O)C1=C2Nc3c(O)cccc3[C@]23CCN2C[C@@H](C(C)=O)[C@H]1C[C@@H]23` [ALPNEUMINE D], the 50% inhibitory concentration (IC50) against Tyrosinase is above 100 µM.
As to `COC(=O)C1=C2Nc3ccccc3[C@]23CCN2C[C@@H](C(C)=O)[C@H]1C[C@@H]23` [ALPNEUMINE E], the IC50 on Tyrosinase was above 100 µM; with B16 [1], 71.4 µM.
`COC(=O)[C@@]12CO[C@@]3(O)[C@H]1CCN1CC[C@H]3[C@@H]1c1c2[nH]c2ccccc12` [ALPNEUMINE F]: the concentration for half-maximal inhibition (IC50) on Tyrosinase was above 100 µM.
In the case of `CC[C@]12CCC[N+]3([O-])CCc4c(n(c5ccccc45)[C@@](O)(C(=O)OC)C1)[C@H]23` (some centres not stated) [ALPNEUMINE G], the IC50 at Tyrosinase was above 100 µM; in the series with B16 [1] it was 58.3 µM. Also, the outcome in the series on B16 [2] was Active. The Activity is on record as below 50% in the series with B16 [3] and “Dose-dependent effect” with B16 [4].
`COC(=O)[C@@]12COCC[C@H]3[C@@H]1CC[N@+](C)([O-])[C@H]3c1c2[nH]c2ccccc12` [ALPNEUMINE H] displayed an IC50 at Tyrosinase above 100 µM.
Consider `CC[C@@]12C=C(C(=O)OC)n3c4c(c5ccccc53)CCN(CCC1)[C@H]42` [APOVINCAMINE], for which the Activity in the series with B16 [3] is listed as below 50%. Besides, the IC50 in the series with B16 [1] was found to be 49.8 µM.
On to `CC[C@]12CCCN3CCc4c(n(c5ccccc45)[C@@](O)(C(=O)OC)C1)[C@@H]32` [VINCAMINE], for which the Activity in the series on B16 [3] was below 50%. For the same molecule, the IC50 with B16 [1] stood at 68.9 µM.
